Only some compounds are listed: those with a hit (about 2% of all), similar ones and a draw of the others.
CDK5 inh – blocks human CDK5/p35 kinase activity | Q00535+Q15078 | Recombinant CDK5/p35, ADP-Glo luminescence, 60 min | inhibition, % at 10 µM | actives 0.01% (n = 330,000);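 active means highest replicate inhibition of at least 50% and at least 75% of replicates reaching 50%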;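 further: plate controls were DMSO neutral control for no effect and GW8510 at 10 µM for full effect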
dFosB activator – mouse delta FosB homodimer activation | purified delta FosB, TAMRA-CDK5 oligo fluorescence polarization; percent of positive-control signal above neutral wells | P13346 | activation, % at 25 µM | actives 0.99% (n = 340,000);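 active means mean activation above about 17%, with every replicate also reaching it, limit read from the data, passing the limit was not always enough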
Target sequence (P13346 whole entry, looked up): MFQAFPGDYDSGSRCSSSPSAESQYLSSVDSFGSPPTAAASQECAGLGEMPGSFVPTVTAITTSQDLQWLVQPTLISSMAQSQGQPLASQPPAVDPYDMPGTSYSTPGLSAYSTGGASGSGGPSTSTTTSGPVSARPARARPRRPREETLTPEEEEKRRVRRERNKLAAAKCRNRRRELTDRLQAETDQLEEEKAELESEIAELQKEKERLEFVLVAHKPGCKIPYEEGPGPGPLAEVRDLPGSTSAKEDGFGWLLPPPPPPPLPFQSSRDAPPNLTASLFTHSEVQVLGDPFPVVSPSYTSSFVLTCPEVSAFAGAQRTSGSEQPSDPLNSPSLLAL
SR-BI HDL uptake – mouse SR-BI HDL lipid transfer inhibition; Q61009; ldlA[mSR-BI] CHO cells, DiI-HDL uptake fluorescence, 3 h; inhibition, % at 12.5 µM; actives 0.96% (n = 320,000); AID 488896;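 active means mean replicate inhibition of at least 70% and a set share of replicates each scoring 70 or more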;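 further: 0% = median of neutral control wells and 100% = median of positive control wells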
SR-BI DiI-HDL act – SR-BI HDL lipid transfer activation; CHO ldlA[mSR-BI] cells, DiI-HDL uptake fluorescence, 3 h; 100 = double the neutral-control signal; activation, % at 12.5 µM; actives 0.096% (n = 320,000);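 active means mean replicate activation of at least 60% and every replicate at or above 60%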;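 further: 0% = median plate neutral-control signal and 100% = twice that signal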
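material = CHO ldlA[mSR-BI] cells | medium = Ham's F12 with 0.5% BSA, HEPES 25 mM, pH 7.4 | reagent = fluorescent DiI-HDL, 10 µg/mL final | compound dosing = single-point compound dose | incubation = 3 h, 37 °C | measured by = bottom-read fluorescence, 550/595 nm | measure = HDL uptake via cellular fluorescence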
Starred values were filed as active, the others as inactive; i = inactive; ? = inconclusive; . = no result given.

SMILES	CDK5 inh	dFosB activator	SR-BI HDL uptake	SR-BI DiI-HDL act
CCCOc1ccc(-c2c(C(=O)N/N=C/c3ccc(C)o3)nnn2-c2nonc2N)cc1	0.0	?	78.3*	-78.3
C=CCn1c(SC(C)C(=O)NCc2ccc3c(c2)OCO3)nc2scc(-c3ccccc3)c2c1=O (stereo not drawn)	1.1	11.0	10.4	-10.4
Cc1ccnc(N/C=C(/NC(=O)c2ccccc2)C(=O)N/N=C\c2ccc(Cl)cc2)n1	0.9	18.5*	.	.
O=Nc1c(-c2c(O)[nH]c3cc(Br)ccc23)[nH]c2ccccc12	5.4	-5.5	118.2*	-118.1
Cc1csc2nc(SCC(=O)Nc3ccccc3F)[nH]c(=O)c12	-0.1	23.6*	1.7	-1.7
CC1=C(C#N)C(=O)N(C)C(C)(C)C1	0.1	-3.8	-140.4	140.4*
CN(CC1CCCN(CCc2ccc(Cl)cc2)C1)C(=O)c1ccco1 (stereo not drawn)	0.9	2.8	1.1	-1.1
O=C(NCc1ccccc1Cl)C1CCCN(S(=O)(=O)c2cccc3nonc23)C1 (stereo not drawn)	-1.7	39.2*	.	.
CN(C)c1cccc(C(=O)NNC(=O)CN2C(=O)C3CC=CCC3C2=O)c1 (stereo not drawn)	0.0	-3.2	66.2	-66.2
O=C(c1ccc(S(=O)(=O)NCc2ccco2)cc1)N1CCCC1	1.1	1.8	-0.6	0.6
O=c1c2c([N+](=O)[O-])cc([N+](=O)[O-])cc2sn1-c1ccc(Br)cc1	-0.9	-4.7	79.1*	-79.1
COC(=O)C1=C(C)N(CC2CC2)C(=O)N[C@H]1c1ccccc1	-2.1	2.3	-6.1	6.1
COc1ccc(N(C=O)C(C(=O)Nc2c(C)cccc2C)c2ccccc2)cc1 (stereo not drawn)	0.5	-10.3	11.7	-11.7
O=C(Cc1cccc(NC(=O)C2CCCN(C(=O)C3CCCC3)C2)c1)Nc1ccc(C(=O)N2CCOCC2)cc1 (stereo not drawn)	1.1	2.4	-2.3	2.3
COc1cc(/C=N/N=C(/N)c2nonc2N)cc(Br)c1OCc1ccccc1C	-0.6	13.7	63.3	-63.3
O=c1c2ccccc2nc(N/N=C/c2c(O)ccc3ccccc23)n1O	-0.8	8.5	129.1*	-129.1
Cc1nn(CC(=O)NCc2cccs2)c(=O)c2nn(-c3ccccc3)c(C)c12	-2.9	-6.8	-6.9	6.9
CCOc1ccccc1N1CCN(c2nc3ccccc3nc2C(C#N)C(=O)OC)CC1 (stereo not drawn)	-0.6	-17.5	75.2*	-75.2
CC(C)c1nnc(NC(=O)C2CCN(C(=O)Nc3ccc(Cl)cc3)CC2)s1	-0.5	-6.9	61.1	-61.1
O=C(Nc1ccc(F)cc1)Nc1ccc(N2CCCC2)c(S(=O)(=O)Nc2ccccc2Cl)c1	1.2	-7.0	87.0*	-87.0
Cc1cc(C(=O)Cn2cnc3cc(F)ccc3c2=O)c(C)n1C1CC1	1.1	-1.2	.	.
Cc1ccc(OCCSc2ncnc3sc(C)c(C)c23)cc1C	1.9	0.3	i	950.0*
Cc1ccc(Nc2cc(C)c3c(O)cccc3n2)cc1C	2.4	38.5*	5.1	-5.1
CCOc1ccc(/C=N/NC(=O)c2ccc(CSc3nc4ccccc4[nH]3)cc2)cc1	0.2	-12.5	59.5	-59.5
COc1cc(OC)cc(C(=O)Nc2nc(CC(=O)NCCc3ccccc3)cs2)c1	-1.7	-21.4	80.8*	-80.8
SMILES	CDK5 inh	dFosB activator	SR-BI HDL uptake	SR-BI DiI-HDL act
CN(c1ccc(C(=O)N2CCN(Cc3ccccc3)CC2)cc1)S(=O)(=O)c1ccc(Cl)cc1	-1.2	-15.8	78.7*	-78.7
CC(C)(C)c1ccc(C(=O)NCC(=O)NNC(=O)c2ccccc2O)cc1	1.8	-6.0	90.0*	-90.0
COc1ccc(Cl)cc1/C=C/c1ccc2cccc(O)c2n1	0.5	-5.8	83.3*	-83.3
Cn1c(CCC(=O)O)nc2cc(S(=O)(=O)N3CCCCC3)ccc21	-0.9	-2.9	-12.5	12.5
CCOC(=O)N1CCN(S(=O)(=O)c2ccc(C(=O)NNc3nc4cc(C)cc(C)c4s3)cc2)CC1	-0.1	-7.2	120.8*	-120.8
CCc1nnc(NC(=O)c2nc(S(=O)(=O)Cc3ccccc3)ncc2Cl)s1	-0.5	-4.7	-10.3	10.3
O=C(Nc1ccc(-c2csc(Nc3cccc(C(F)(F)F)c3)n2)cc1)c1ccccc1	-6.9	0.6	97.2*	-97.2
CC(=O)c1nn(-c2cccc(C)c2)cc1C(=O)c1cccc(Br)c1	2.9	-1.2	45.9	-45.9
NC(=S)n1[nH]c(-c2ccc([N+](=O)[O-])cc2)c(N=Nc2cccc([N+](=O)[O-])c2)c1=O	-0.3	-14.2	87.2*	-87.2
Cc1ccc(C)c(S(=O)(=O)NCCN2CCOCC2)c1	0.9	3.0	-13.6	13.6
COc1ccc(NC(=O)Cn2c(=O)oc3cc(S(=O)(=O)N4CCCC4)ccc32)cc1	-10.2	2.3	14.5	-14.5
OCCCN=c1cc(-c2ccccc2)oc2ccc(Cl)cc12	0.9	10.0	0.0	0.0
O=C(N/N=C/c1cc(Br)cs1)c1c[nH]c2ccccc12	0.8	2.1	3.1	-3.1
Cn1c(CCCOc2ccc(Cl)cc2Cl)nnc1SCC(=O)Nc1cccc(F)c1	0.2	-2.2	-25.6	25.6
COCCNC(=O)CN1CCN(S(=O)(=O)c2ccc3c(c2)CCCC3)CC1	0.8	-1.5	-15.2	15.2
Cc1ccc(C(=O)N/N=C\c2cccc(OC(=O)c3cccc(F)c3)c2)cn1	-0.7	-16.8	.	.
CCCCN(CC)CCCNC(=O)c1cc2c(-c3ccc(OC)c(OC)c3)nn(C)c2s1	-0.1	37.4*	12.8	-12.8
CC1=C(C(=O)Nc2ccccc2)C(c2ccc(C)cc2)N=C(Nc2nc3ccccc3o2)N1 (stereo not drawn)	-0.7	41.9*	48.0	-48.0
Cc1cc(OCCCC(=O)NCCc2nnc3ccccn23)ccc1Cl	0.0	-1.1	-28.4	28.4
O=C(NCc1ccccc1Cl)C1CCN(S(=O)(=O)c2ccc(N3CCCC3=O)cc2)CC1	1.5	-6.3	113.8*	.
COc1cc(SC)ccc1C(=O)OCC(=O)N1CCN(C(C)=O)CC1	2.1	-0.6	8.5	-8.5
COc1c(/C=N/NC(=O)c2ccncc2)c(CCN(C)C(C)=O)cc2c1OCO2	-4.3	-7.2	-145.3	145.3*
CCn1c2ccccc2c2cnc(N=CN(C)C)c(C#N)c21	0.2	-3.3	39.3	-39.3
Cc1ccccc1C(=O)NCC(=O)OC(C)C(=O)Nc1cccc(S(=O)(=O)N2CCOCC2)c1 (stereo not drawn)	-3.7	-4.5	-8.7	8.7
O=C(CCC(=O)NNC(=O)COc1ccccc1)NCc1ccccc1	0.3	5.2	-27.3	27.3
CN(C)CCNC=C(C(=O)Nc1ccc(Cl)cc1Cl)C(=O)Nc1ccc(Cl)cc1Cl	-2.0	-0.4	-82.5	82.5*

Assay outcomes (PubChem)
